Activity calls are given as the source filed them.
Legend:
Mus musculus = assay: Decrease in H3K9me2 level in SCID/beige mouse tumor xenografted with human MV4-11 cells at 30 mg/kg/day via osmotic-mini pump for 14 days by alphaLisa assay; assay type: functional, organism-based; conditions: Neoplasm, time 14.0 day
How it was run: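 Female SCID-beige mice, 6–8 weeks old, received 5 x 10^6 MV4;11 cells in 50% Matrigel subcutaneously in the flank. At about 200 mm3, compound was given at 30 mg/kg/day by osmotic mini-pump in 98% PEG-400/2% Tween-80. In the PK/PD arm, tumors were harvested at the stated day and H3K9me2 was measured by AlphaLISA relative to vehicle.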

MV4-11 [1] = assay: Induction of cell cycle arrest in human MV4-11 cells assessed as increase in subG0/G1 cells after 14 days by propidium iodide staining based flow cytometry; assay type: functional; conditions: time 14.0 day
How it was run: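 MV4;11 cells treated 14 days with compound over a concentration range. They were then washed in cold PBS and stained 20 min with 50 μg/ml propidium iodide, 0.1 mg/ml RNase A, 0.1% BSA and 0.1% Triton X-100. Cell-cycle DNA content, including sub-G1/G0 fraction, measured by flow cytometry on BD LSR-II.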

MV4-11 [2] = assay: Induction of cell morphology change in human MV4-11 cells assessed as increase in cytoplasm-nucleus ratio and nuclear lobulation at 5 uM after 10 days by Wright- Geimsa staining analysis; assay type: functional, cell-based; conditions: time 10.0 day
How it was run: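 MV4;11 cells exposed to DMSO or 5 μM compound for 10 days, then stained with a Wright-Giemsa kit. Morphology was examined for cytoplasm:nucleus ratio and nuclear lobulation.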

COc1cc2c(cc1OCCCN1CCCC1)N=C(N)C21CCC1
active: inhibition (Mus musculus) | Activity (MV4-11 [1]) | Activity (MV4-11 [2])
